Published values pooled from the literature.
Compare with care: the assays were run in different laboratories.
Cell line: A549
Effect on: cell growth or viability

SMILES	method	time	IC50
COc1ccc(Cn2cnc3ccc(-c4ccc(NC(=O)c5ccccc5)nc4)cc3c2=O)cc1	CCK-8	72 h	> 10 µM
CC(C)[C@@H]1NC(=O)[C@@H](CCCNC(=N)N)NC(=O)[C@H]([C@@H](C)O)NC(=O)[C@@H](CN)NC(=O)[C@H](Cc2ccccc2)NC(=O)[C@@H](Cc2ccccc2)NC1=O	ATP luminescence		79.8 µM
O=[N+]([O-])c1ccc(NC(=S)N/N=C/c2cccc3cc4ccccc4nc23)cc1	MTT	48 h	> 50 µM
OC1CCN(c2ccc(/C=N/NC(=S)NCc3ccccc3)cc2)CC1	MTT	24 h	4.25 µM
CN(C)C(=O)Nc1nc2ccc(Br)cc2c(=O)n1-c1ccccc1	MTT	48 h	31.1 µM
CCCn1cnc2ccc(-c3ccc4sc(NC(=O)Nc5ccc(F)cc5)nc4c3)cc2c1=O	MTT	72 h	0.44 µM
C#Cc1cccc(Nc2ncnc3cc(OCCOC)c(OCCOC)cc23)c1	MTT	48 h	17.3 µM
O=C(NO)Nc1nc2c(Cl)cc(Cl)cc2c(=O)n1-c1ccccc1	MTT	48 h	45.1 µM
COC(=O)c1cc(C(C)=NNc2nc(-c3ccc4c(c3)OCCCO4)cs2)ccc1O	MTT	96 h	180 µM
O=C(O)c1ccc(NCc2ccc(Br)cc2)cc1	resazurin	72 h	> 100 µM
CC(=O)c1c(O)c2ccccc2oc1=O	MTT	48 h	29.2 µM
C#CCn1cnc2ccc(-c3ccc(NC(=O)CCCC)nc3)cc2c1=O	CCK-8	72 h	> 10 µM
O=C(O)c1ccc(NCc2cccc(C(F)(F)F)c2)cc1	resazurin	72 h	> 100 µM
CCCn1cnc2ccc(-c3ccc(N4CCCCC4=O)nc3)cc2c1=O	CCK-8	72 h	> 10 µM
Cc1ccc(NC(=O)Nc2nc3cc(-c4ccc5ncn(Cc6ccccc6)c(=O)c5c4)ccc3s2)cc1	MTT	72 h	7.61 µM
CCCCC(=O)Nc1ccc(-c2ccc3ncn(CCC)c(=O)c3c2)cn1	CCK-8	72 h	0.11 µM
COc1cccc(NC(=O)Nc2nc3cc(-c4ccc5ncn(CCN6CCOCC6)c(=O)c5c4)ccc3s2)c1	MTT	72 h	1.14 µM
CCCCC(=O)Nc1ccc(-c2ccc3ncn(CCC(C)C)c(=O)c3c2)cn1	CCK-8	72 h	0.45 µM
O=C(N[C@@H](CSCc1nc2cc([N+](=O)[O-])ccc2[nH]1)C(=O)NO)c1ccccc1	MTT	48 h	< 500 µM
CCCn1cnc2ccc(-c3ccc(NC(=O)CC4CC4)nc3)cc2c1=O	CCK-8	72 h	2.65 µM
COc1cc(C=NNC(=O)c2cc(-c3ccccc3)n(-c3ccc(S(N)(=O)=O)cc3)n2)cc(OC)c1OC	fluorescence	48 h	18.8 µM
CCCCn1cnc2ccc(-c3ccc(NC(=O)NC(C)(C)C)nc3)cc2c1=O	CCK-8	72 h	> 10 µM
Cc1cc(NS(=O)(=O)c2ccc(NC(=O)/C(C#N)=C/c3ccc(N4CCCC4)cc3)cc2)no1	MTT	48 h	180 µM
